Results reported in ChEMBL document CHEMBL4513216, “Probing the Open Global Health Chemical Diversity Library for Multistage-Active Starting Points for Next-Generation Antimalarials” (ACS Infect Dis, 2020).

Experiment: Toxicity liver stage against HepG2, at 10uM
Format: cell-based
Parameters: test concentration 10 uM, cell line HepG2-A16-CD81EGFP
Conditions: human, HepG2-A16-CD81EGFP cells; read-out: INHIBITION
In short: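 Uninfected HepG2-A16-CD81EGFP cells, 3 × 10^3 per well, 1536-well, plated on prespotted compound at 10 μM final, parasite-free screening media added to match infected plates; puromycin 10 μM positive, DMSO 0.5% negative; run in parallel with 48 h PbLuc assay at 37 °C, 5% CO2; viability by CellTiter-Glo luminescence, normalized to controls.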

Row | Compound | cytotoxicity at 10 µM [%]
1 | CCOc1cccc(C(=O)Nc2ccncc2)c1 | 8.59
2 | CN1CCOC[C@H]1c1nc(C(C)(C)C)c[nH]1 | 5.08
3 | COc1ccccc1C(=O)NC[C@H]1COCc2nc3c(C)cccc3n21 | 0.331
4 | CC(O)(CCc1ccccc1)CNC(=O)c1ccsc1 (stereo unspecified) | -1.18
5 | CNC(=O)Cc1csc(NC(=O)C2CSCCC(=O)N2)n1 (stereo unspecified) | -4.94
6 | O=C(c1ccco1)N1CC(S(=O)(=O)c2ccc(Cl)cc2)C1 | -2.02
7 | O=C(Nc1ccccc1)C1CCCN(c2cc(-n3cncn3)ncn2)C1 (stereo unspecified) | -2.1
8 | CCN1C[C@H]2CCN(C(=O)Nc3ccccc3C)CC[C@H]2S1(=O)=O | 1.08
9 | CCC(CC)NC(=O)c1ccc2nnc(C3CCN(C(C)=O)C3)n2c1 (stereo unspecified) | -2.19
10 | CC(C)CN1CCNC(=O)C12CCN(C(=O)c1ccccn1)CC2 | 5.25
11 | O=C(c1c2c(NCC3CC3)ncnc2n2ccccc12)N1CCOCC1 | 9.82
12 | Cc1csc([C@@H]2C[C@@H]3CCN(C(=O)c4cccn4C)C[C@H]3O2)n1 | 4.12
13 | O=C(O)c1nnn(-c2ccccc2F)c1-c1ccncc1 | 10.2
14 | CCC(=O)N1CCN(c2ncnc3c(C)nn(C)c23)CC1 | -1.43
15 | COc1ccc(NS(=O)(=O)c2cnc(NC(C)=O)s2)cc1 | 10.9
16 | CCn1nc(C)c(NC(=O)CCn2ncc3cc(C)ccc32)c1C | 10.8
17 | Cc1cc(C)c2cc(CNCc3cccnc3)c3nn(C)c(=O)n3c2c1 | -6.11
18 | c1coc(-c2[nH]c3ncccc3c2CN2CCCOCC2)c1 | -5.44
19 | CCN(C)S(=O)(=O)N1CCC(C(O)c2ccc(Cl)cc2)CC1 (stereo unspecified) | 5.84
20 | Cc1cn2c(n1)C(CNCc1cnn3ccccc13)CCC2 (stereo unspecified) | 1.78
21 | COc1ccc(C(NC(=O)NCc2nnc3n2CCC3)C2CC2)cc1 (stereo unspecified) | 11.7
22 | O=S(=O)(NCCCn1cncn1)c1ccc2c(c1)CCCC2 | 4.16
23 | CC(C)COC(=O)N1CCN(C(=O)c2ccc3nccn3c2)CC1 | 12.6

Row | Compound | cytotoxicity at 10 µM [%]
24 | Cc1ccc2cccc(C(=O)NCC3CCN(C(C)C)C3)c2n1 (stereo unspecified) | -9.97
25 | CCC1CN(CCCNS(C)(=O)=O)c2ccccc2O1 (stereo unspecified) | -7.03
26 | CC(=O)N(C)Cc1ccccc1NCc1c(C)cccc1C | -4.54
27 | O=C(C1SCCc2ccccc21)N1CCC(O)CC1 (stereo unspecified) | 0.0013
28 | O=C(NCCCSc1ccc(F)cc1)C1CCc2cn[nH]c2C1 (stereo unspecified) | -3.65
29 | NC(=O)NC(=O)C(c1ccccc1)N1CCN(Cc2ccc(Cl)s2)CC1 (stereo unspecified) | -6.7
30 | CN(Cc1ccccc1F)C(C(N)=O)c1ccccc1 (stereo unspecified) | -2.09
31 | CC(=O)N1CCN(C(=O)CN2CCCC2c2c(C)nn(C)c2C)CC1 (stereo unspecified) | 6.34
32 | O=C(Cn1cccn1)Nc1ccc(N2CCCCC2)cc1 | 0.955
33 | Fc1cccc(CNc2cncc(-n3cccn3)n2)c1 | 0.959
34 | Cc1cc(C)n(-c2ccc(N3CCC(O)CC3)nc2)n1 | -5.08
35 | O=C(NCc1cccc(-n2cncn2)c1)NCC(C1CC1)C1CC1 | 6.03
36 | CCC(CC)C(O)CNC(=O)Nc1cccc(-c2nccn2C)c1 (stereo unspecified) | -1.39
37 | CC(C)OCCOCc1cccc(NC(=O)NCc2cnn(C)c2)c1 | -1.11
38 | CCS(=O)(=O)N1CCc2c(cccc2NC(=O)NCCO)C1 | -7.47
39 | CC(C)Cc1cc(C(=O)NC(C)C)[nH]n1 | 5.67
40 | O=C(NS(=O)(=O)Cc1ccc(F)cc1)C1CCOc2ccccc21 (stereo unspecified) | -3.22
41 | CCN(CC)Cc1ccc(C(=O)NC2CCc3cc(Cl)ccc32)o1 (stereo unspecified) | -3.81
42 | Cc1cccc(N(CCC(N)=O)C(=O)c2ccnc(C)n2)c1 | -8.47
43 | COCCN(CCOC)C(=O)NC1CCCCC1 | -0.655
44 | CC(CC(=O)N1CCCS1(=O)=O)c1ccccc1C(F)(F)F (stereo unspecified) | 8.92
45 | CNC(=O)NC(C)c1c(F)cccc1Cl (stereo unspecified) | -6.2
46 | CCC1c2ccccc2CCN1CCCS(C)(=O)=O (stereo unspecified) | 1.75

Row | Compound | cytotoxicity at 10 µM [%]
47 | Cc1noc(C)c1CN(C)Cn1c(=O)oc2ccccc21 | -5.07
48 | CCn1nc2c(cc1=O)CN(CC(=O)N(C)c1nccs1)CC2 | -4.58
49 | O=C(NC(C(=O)Nc1cc[nH]n1)c1ccccc1)C1CCC1 (stereo unspecified) | -17.5
50 | CCN1CCc2c(cccc2NC(=O)N(C)C2CCSC2)C1 (stereo unspecified) | -49.1
51 | CC(O)CNc1ccc(C#N)cc1C(F)(F)F (stereo unspecified) | -42.7
52 | CCc1ccc(C(C)NC(=O)c2ccc(CS(C)(=O)=O)o2)cc1 (stereo unspecified) | -3.07
53 | CS(=O)(=O)Cc1cc(Cl)c2c(c1)OCCCO2 | -2.55
54 | COC(=O)CCN1CCC(NC(=O)OC(C)(C)C)CC1 | 14.7
55 | COC(=O)c1ccc(N(C)C2CCC2)nn1 | 19.8
56 | CCN(C)c1ccc(CNS(=O)(=O)C2CCOCC2)cc1F | 10.3
57 | COc1ccc(C(=O)N(C)Cc2cccc(C#N)c2)c(OC)c1OC | -17.1
58 | O=C(NCC(O)c1cccc(F)c1)c1cccnc1O (stereo unspecified) | -1.68
59 | CC(=O)N1CCC2(C1)c1ccccc1S(=O)(=O)N2C (stereo unspecified) | 6.57
60 | O=C(c1ccco1)N1Cc2cnn(CC3CC3)c2C(COCC2CC2)C1 (stereo unspecified) | 4.04
61 | CCS(=O)(=O)NCC1Cn2nnc(-c3cccc(C)c3)c2CO1 (stereo unspecified) | -120
62 | CC[C@@H](CO)Nc1cc(-c2cn[nH]c2)ncn1 | -4.78
63 | CN1CCCN(c2nccc(-c3cncnc3C3CCCCC3)n2)CC1 | -6.25
64 | CN1C(=O)CC(C(=O)O)C12CCN(Cc1cc(Cl)ccc1F)CC2 (stereo unspecified) | 5.64
65 | Cc1ccc(C)c(N2CCN(CC3(O)CCNC3)CC2)c1 (stereo unspecified) | -5.83
66 | Cn1cc(C2=CCN(CCCC(=O)Nc3ccc(C#N)cc3)CC2)cn1 | -6.84
67 | CC(C)c1cc(C(=O)N2CCOC3(CCCC3)C2)no1 | -6.2
68 | Cc1nn(CCO)cc1CN1CCC(N2CCC(O)CC2)CC1 | -0.931
69 | CNc1cc(C(=O)NCCC2=CSC3=NCCCN23)ccn1 | 8.71

Row | Compound | cytotoxicity at 10 µM [%]
70 | CCC(Nc1nc(C2CCCC2)nc2c1cnn2C)c1ccncc1 (stereo unspecified) | -39.6
71 | Cc1cccnc1NCCNC(=O)C1CCN(C(=O)N(C)C)CC1 | 1.99
72 | CN(C)C(C(=O)N1Cc2ccccc2C1)c1ccccc1F (stereo unspecified) | -1.91
73 | CC(=O)c1ccc(NCc2cc3n(n2)CCCN(S(C)(=O)=O)C3)nc1 | 1.02
74 | CC(C)c1cc(C(=O)N2CCN(c3ccc(F)c(Cl)c3)CC2)n(C)n1 | 19.7
75 | CCCc1cnc(C)nc1N1CCC(Cn2cc(CO)nn2)CC1 | -4.57
76 | CC(C)Oc1ccccc1OCCN1C(=O)CCNC1=O | -6.67
77 | CS(=O)(=O)N1CCN(c2ccnc(N3CCCC3)n2)CC1 | -1.26
78 | COCCOC1CCN(C(C(=O)O)c2c(Cl)cccc2OC)CC1 (stereo unspecified) | 6.15
79 | COCCc1ncc(CN2C[C@@H](C(=O)O)[C@H](C(C)C)C2)cn1 | -5.35
80 | CC(C)c1nc(CN(C)C(=O)c2cn3ccsc3n2)cs1 | 8.35
81 | CC[C@@]1(O)CCN(CCCOc2ccc(C(N)=O)cc2)C[C@H]1O | -5.03
82 | Cc1cc(=O)[nH]c(SCC(=O)N(C)CC2Cc3ccccc3CN2C)n1 (stereo unspecified) | -1.96
83 | O=C(NCC1CCS(=O)(=O)C1)N1CCN(c2cnccn2)CC1 (stereo unspecified) | -7.21
84 | COc1cccc(CNCc2ccnc(N3CCOCC3)c2)c1OC | 7.26
85 | O=C(Nc1cccc(C2SCCS2)c1)C1CCCN1c1nccs1 (stereo unspecified) | -10.1
86 | Cc1nnc2n1CCN(CC(=O)N1CCc3ccccc3C1)C2 | -9.27
87 | Cc1nc(NC(=O)c2ccc(-n3ncc(C#N)c3N)cc2)sc1C | 7.13
88 | c1cc(CNCC2CNc3ccnn3C2)cc(Cn2cccn2)c1 (stereo unspecified) | -19
89 | Cn1ccnc1CN1CCCN(C(=O)CC(C2CC2)C2CC2)CC1 | -19.8
90 | Cc1cc(NC(=O)NCc2cccnc2OC2CCCC2)n(C)n1 | -1.07
91 | CCNC(=O)C(C)NC(=O)c1cnc(-c2ccc(C)cc2C)s1 (stereo unspecified) | -18.7
92 | CC(C)C(NC(=O)NCCNc1ccccn1)c1cccs1 (stereo unspecified) | -8.13

Row | Compound | cytotoxicity at 10 µM [%]
93 | CCN1CCN(C(=O)c2nc(C)n(-c3ccccc3Cl)n2)CC1 | -2.87
94 | Cc1cc(C)cc(OCCC(=O)N2CCOCC2c2ncon2)c1 (stereo unspecified) | -8.72
95 | Cc1oc(C)c(C(=O)NCc2cccnc2N(C)C)c1C | -0.292
96 | Cc1nc(C2CCCN2CC(=O)NCCOc2ccccc2)no1 (stereo unspecified) | -6.54
97 | Cc1ncc(CNCC(C)O)c2cc(C(=O)c3ccc(Br)cc3)oc12 (stereo unspecified) | 1.39
98 | CC(C)CCN1CCc2[nH]nc(C(=O)N3CC=CC3)c2C1 | -121
99 | Cc1ncsc1CN1C[C@@H]2CCCO[C@@H]2[C@H](N(C)C(C)C)C1 | 1.81
100 | CN(C)C1CCC2(CCN(Cc3cccnc3)CC2)c2ccccc21 (stereo unspecified) | 3.15
101 | Cc1cc(C)cc(CN2CCC3(CC2)CC(Nc2ncccn2)CO3)c1 (stereo unspecified) | 5.39
102 | O=C(c1ccc2[nH]ccc2c1)N1Cc2nc(CN3CCCCC3)oc2C1 | 9.58
103 | CN1CCN(C(=O)c2nc3c(o2)CN(C(=O)c2cccnc2)C3)CC1 | -7.06
104 | CN(Cc1cccnc1)[C@@H]1CN(C(=O)c2ccno2)[C@@H]2CCCO[C@H]12 | -118
105 | Cc1nc(CO[C@@H]2CN(Cc3cnn(C)c3)[C@@H]3COC[C@@H]32)cs1 | -7.06
106 | Cc1ccc(CN2CCC3(CC2)CC(c2cccnc2)CO3)s1 (stereo unspecified) | -9.7
107 | Fc1cccc(-c2nnn3c2COC(CNCc2nccs2)C3)c1 (stereo unspecified) | -102
108 | COCCOCC1(CNC(=O)c2ccc(OC)cc2)C[C@@H](O)[C@@H](O)C1 (stereo partly specified) | 0.0221
109 | O=C(c1ccccn1)N1C[C@H]2CC[C@@H](C1)N(C(=O)CCN1CCCC1)C2 | 3.92
110 | CCc1nccn1CCC(=O)N1C[C@@H]2CC[C@H]1CN(C(=O)N(C)C)C2 | -14.4
111 | CN(C)c1cccc(C(=O)N2C[C@@H]3CC[C@H]2CN(C(=O)C2CCC2)C3)c1 | -0.69
